# Screens: PubChem, several laboratories
# T cell HTS: modulators of CD8 T cell-vesicle binding, primary screen, mouse 2C CD8+ T cells, flow cytometry; 2C CD8+ T cell-vesicle binding; stronger effect = lower value; response (vesicle binding), % at 7 µM; 330,000 tested, 0.068% active;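 active means response, share of CD8 T cells binding vesicles, and their 90th percentile fluorescence all below set limits, cut at about 80% in these data, passing the limit was not always enough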;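 further: values below 100% mean blocked vesicle binding to the CD8+ T cells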
#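 Material: murine 2C transgenic CD8+ T lymphocytes / Also added: QL9-peptide-loaded Drosophila micro-vesicles bearing Ld, ICAM-1 and B7-1 / Schedule: binding step 1.5 h, 37 °C, antibody labelling 20 min, ice / Signal: flow cytometry, PE anti-B7-1 (FL2) versus Alexa647 anti-CD8 (FL8), PFA-fixed / Evaluation: percent CD8+ FL2 mean versus row control / Benchmarks: naked versus QL9-loaded vesicles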
# Myeloid diff 2: induction of myeloid progenitor differentiation, primary screen, cell-based, flow cytometry, MLPCN library; ER-HoxA9 myeloid progenitors, lysozyme-GFP differentiation; calls only at 10 µM; 360,000 tested, 1% active; AID 624256, 2012;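 active means normalized GFP-positive differentiation at or above the plate's own cutoff, the solvent-only control mean plus 3 SD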;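 further: cells exposed to compound for four days before flow analysis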
# Vif imaging: HIV Vif self-association inhibitors, primary screen, imaging, HEK293T, single point. HEK293T cells, Vif self-association by quenched fluorescence, 24 h. inhibition, % at 7.49 µM. 340,000 tested, 0.35% active. AID 602346, 2012; in the data active means inhibition above about 50%, passing the limit was not always enough
# Pemphigus Ab inh: inhibitors of pemphigus antibody binding to DSG3, primary screen, biochemical, bead-based, flow cytometry, scFv-GFP. Desmoglein-3 (Homo sapiens), P32926. DSG3-coupled beads, scFv-anti-DSG3-GFP binding; stronger effect = lower value. binding (percent of control), % at 10 µM. 310,000 tested, 0.48% active. AID 588358, 2011;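 active means binding more than 3 SD below its plate's average and above zero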;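 further: hits lower antibody fragment binding to DSG3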
# Numbers without * were called inactive; i = inactive; u = inconclusive; x = no result given; + = active, no number. The list is not random: actives were taken first. Their share in the collection is about 1.7%.
SMILES,T cell HTS,Myeloid diff 2,Vif imaging,Pemphigus Ab inh
Cc1cccc(N(Cc2ccccc2)C(=O)C2CCN(C(=O)c3ccccc3C)CC2)c1,308.7,i,-0.9,93.1
COc1ccc(NC(=O)c2ccc(C)o2)c([N+](=O)[O-])c1,97.7,i,1.3,103.9
O=C(/C=C/c1ccc(Cl)cc1)Nc1nccs1,x,+,0.1,100.3
Cc1cccn2c(=O)c3cc(C(=O)NC4CCCCC4C)n(C)c3nc12 (stereo unspecified),102.8,+,-7.0,101.1
O=C(NNc1c(F)c(F)cc(F)c1F)c1cc2ccccc2oc1=O,0.0*,i,12.0,x
COc1cc2ccccc2cc1C(=O)NC(=S)Nc1nnn(C)n1,410.0,i,2.6,-8.3*
CCCc1nn(-c2cc(Cl)ccc2OC)c2c1C(=O)CCC2,445.2,i,-20.1,102.6
CCCCN(C(=O)c1ccccc1Br)C(c1ccc(OC)cc1)c1nc2ccccc2[nH]1 (stereo unspecified),x,i,10.3,x
COc1ccc([C@H]2CN(c3ccccc3)C(=O)[C@@H]2CC(=O)Nc2ccccc2)cc1,x,i,-14.7,104.6
Cc1cccc(/C=C/C(=O)c2ccc([N+](=O)[O-])o2)c1,214.2,u,62.4*,94.4
O=C(NCc1ccc(Cl)cc1)C(=O)Nc1nccs1,513.0,i,-0.8,75.8*
COC(=O)[C@H](Cc1ccccc1)NC(=O)Cn1cnc(C(=O)Nc2ccc(C)c(C)c2)n1,x,i,-7.3,89.5
CCOc1ccc2[nH]c(=O)c(CN(Cc3ccco3)Cc3nnnn3Cc3ccccc3)cc2c1,713.9,i,0.8,100.7
O=CN/C=C/c1cc(O)ccc1O,392.2,i,-9.0,77.7*
COc1ccc2[nH]c3c(c2c1)CCNC3C1CC=C(C)CC1 (stereo unspecified),150.8,i,0.3,100.9
Cc1cccc2sc(NC(=O)Cn3cccc3)nc12,467.9,+,x,105.3
CCN(CC(=O)Nc1c(F)cccc1F)C(=O)CCN1C(=O)C2CC=CCC2C1=O (stereo unspecified),454.8,i,0.5,94.4
Cc1cc(NC(=O)CSc2nnc(-c3c[nH]c4ccccc34)n2-c2ccc(F)cc2)no1,318.9,i,-3.0,14.2*
CCN1C(=O)[C@H]2[C@@H](c3ccc(C(F)(F)F)cc3)N[C@]3(CCCN(Cc4ccccc4)C3=O)[C@H]2C1=O,x,i,-7.8,102.6
CCCS(=O)(=O)NC(=O)C1(C)CCN(C(=O)c2cccs2)C1 (stereo unspecified),x,i,5.1,x
CSCC(=O)N1CCc2ccc(NC(=O)c3ccccc3Cl)cc2C1,366.4,i,1.4,108.0
O=C(CSc1nnc(CNC(=O)c2ccco2)o1)Nc1ccc(Cl)cc1,592.5,i,-4.2,102.2
O=C(N/N=C/c1ccc2c(c1)OCO2)c1ccc(COc2cccc3cccnc23)cc1,568.3,+,-1.6,104.9
Cn1c(C(=O)NCCCN2CCOCC2)cc2c(=O)n(C)c3ccccc3c21,112.6,i,17.5,83.5*
O=Cc1cn(-c2ccccc2)nc1-c1ccc2c(c1)OCCO2,363.0,i,-6.9,104.5
SMILES,T cell HTS,Myeloid diff 2,Vif imaging,Pemphigus Ab inh
Cc1cccc2cc3c(N)c(C#N)sc3nc12,835.8,i,6.8,101.7
O=C1/C(=C\c2c(NCCOCCO)nc3ccccn3c2=O)SC(=S)N1Cc1ccco1,356.1,i,i,100.2
Cc1sc2nc3c4ccccc4c(NCc4ccco4)nn3c(=O)c2c1C,189.4,+,7.9,89.7
COCCNc1nc2c(c(=O)n(C)c(=O)n2C)n1Cc1cccc(C)c1,302.1,i,-3.3,x
C/C(=N\NC(=O)c1c([N+](=O)[O-])c(C)nn1C)c1ccc(NC(=O)C2CCCC2)cc1,328.9,u,64.2*,118.7
O=c1cnn(Cc2c(Cl)cccc2Cl)c2ccccc12,272.2,+,15.7,98.1
CCCCNc1ccc2c3c(cccc13)C(=O)N(CCCC)C2=O,x,+,x,x
COc1ccccc1NS(=O)(=O)c1cccc(C(=O)N/N=C/c2ccc([N+](=O)[O-])o2)c1,x,i,-4.5,101.8
Cc1ccc(S(=O)(=O)NCCC(=O)NC2CCCCCC2)cc1,x,i,-5.0,99.5
COc1cc(/C=N/Nc2nncc3ccccc23)cc(OC)c1OC,169.7,+,-5.2,113.2
C=C(Br)CN1[C@@H](Cc2ccccc2)[C@H](O)[C@@]23C=C[C@@H](C[C@@H]2S1(=O)=O)O3,369.1,i,-5.5,85.5*
